According to ChEMBL document CHEMBL1130037, “Synthesis and pharmacological properties of a close analogue of an antithrombotic pentasaccharide (SR 90107A/ORG 31540)” (J Med Chem, 1997):

Columns and labels:
[1] = target: Coagulation factor X (Homo sapiens) (UniProt P00742); test: Inhibition of blood coagulation factor Xa was determined by AT III.
In short: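 Amidolytic assay in buffer: factor Xa (7.5 nkat/mL) incubated 2 min at 37 °C with AT III (0.5 unit/mL) and oligosaccharide at various concentrations in 20 mM Tris/maleate pH 7.4, 150 mM NaCl. Residual Xa measured with S-2222 (1 mM stock); stopped after 2 min with acetic acid, A405 read. Activity versus calibrated standard; mean ± SEM, n = 3.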

Rattus norvegicus = test: In vivo antithrombotic activity was determined in rats; format: functional
In short: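 Stasis plus hypercoagulability venous thrombosis in male Sprague-Dawley rats (250-300 g) under pentobarbitone (30 mg/kg ip). Compounds given iv (penile vein) 5 min before human tissue factor (1 ng/kg iv over 30 s). Vena cava ligated 10 s later for 20 min; thrombus dried and weighed. ED50 = 50% thrombus weight reduction; mean with 95% CI, n = 6.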

Antithrombin-III = Antithrombin-III (Homo sapiens, UniProt P01008); test: Dissociation constant for Antithrombin-III
In short: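 Intrinsic protein fluorescence titration at 37 °C with stirring; oligosaccharides added to Tris-HCl 0.01 M pH 7.0, 0.15 M NaCl containing 5–60 nM human AT III (purified). Complex concentrations calculated assuming 1:1 stoichiometry; KD from Scatchard analysis. Mean ± SEM, n = 3.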

Prothrombin = Prothrombin (Homo sapiens, UniProt P00734); test: Inhibition of Thrombin generation was determined; format: functional
In short: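 Thrombin generation in human defibrinated platelet-poor citrated plasma at 37 °C. Cuvette held rabbit brain thromboplastin (amount giving 90 s Quick time), S-2222 (1.6 mM stock), compound in Tris-HCl pH 7.35, and CaCl2 (0.25 M stock). Plasma addition started the reaction; A405 followed 20 min. IC50 from area under curve by four-parameter logistic fit; mean with 95% CI, n = 3.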

[2] = Elimination half life was determined.; format: ADME
In short: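 Rats with jugular catheter (pentobarbitone anesthesia), recovered overnight, received 100 nmol/kg iv bolus. Citrated blood collected; plasma levels measured by anti-factor Xa activity using each compound as its own reference. Half-life from slope of terminal phase; mean ± SEM, n = 4.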

Sequence of Coagulation factor X (Homo sapiens) (P00742 41-179 limits assumed): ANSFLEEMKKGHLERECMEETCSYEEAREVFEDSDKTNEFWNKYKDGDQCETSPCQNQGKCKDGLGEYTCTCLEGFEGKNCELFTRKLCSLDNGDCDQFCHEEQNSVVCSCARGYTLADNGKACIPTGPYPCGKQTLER
Sequence of Coagulation factor X (Homo sapiens) (P00742 235-488 limits assumed): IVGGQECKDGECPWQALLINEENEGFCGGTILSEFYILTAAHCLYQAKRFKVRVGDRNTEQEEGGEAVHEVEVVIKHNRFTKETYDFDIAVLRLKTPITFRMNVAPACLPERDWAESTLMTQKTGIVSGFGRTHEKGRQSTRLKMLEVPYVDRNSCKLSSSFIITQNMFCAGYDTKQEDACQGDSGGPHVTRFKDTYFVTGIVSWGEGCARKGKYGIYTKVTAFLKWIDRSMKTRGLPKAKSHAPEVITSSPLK
Sequence of Antithrombin-III (P01008 whole entry): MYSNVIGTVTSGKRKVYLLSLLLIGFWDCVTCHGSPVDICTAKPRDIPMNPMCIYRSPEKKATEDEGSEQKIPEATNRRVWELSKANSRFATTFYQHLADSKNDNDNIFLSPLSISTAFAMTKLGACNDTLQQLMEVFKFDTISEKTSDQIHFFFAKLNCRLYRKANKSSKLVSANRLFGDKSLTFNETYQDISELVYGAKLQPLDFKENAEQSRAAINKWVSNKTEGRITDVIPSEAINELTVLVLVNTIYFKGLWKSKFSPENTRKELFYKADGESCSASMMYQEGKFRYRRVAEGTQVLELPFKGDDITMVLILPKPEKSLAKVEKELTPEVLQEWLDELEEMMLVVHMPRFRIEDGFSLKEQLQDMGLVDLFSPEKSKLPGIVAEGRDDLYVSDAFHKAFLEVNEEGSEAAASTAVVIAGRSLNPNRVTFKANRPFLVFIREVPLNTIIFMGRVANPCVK

## O=C([O-])C1O[C@@H](O[C@H]2C(O)C(NS(=O)(=O)[O-])[C@@H](O)O[C@H]2COS(=O)(=O)[O-])C(NS(=O)(=O)[O-])[C@@H](O)[C@@H]1O[C@@H]1OC(COS(=O)(=O)[O-])[C@@H](O[C@@H]2O[C@@H](C(=O)[O-])[C@@H](O[C@H]3O[C@@H](COS(=O)(=O)[O-])[C@@H](O)C(O)C3NS(=O)(=O)[O-])C(O)C2O)[C@H](OS(=O)(=O)[O-])C1OS(=O)(=O)[O-].[Na+].[Na+].[Na+].[Na+].[Na+].[Na+].[Na+].[Na+].[Na+].[Na+] (stereo not given in full)
[1]
  Activity: 850 U/mg
Rattus norvegicus
  ED50: 0.081 mg/kg
Antithrombin-III
  Kd: 58 nM
Prothrombin
  IC50: 130 nM
[2]
  half-life: 42 min
